Converted amounts (≈) assume the structure as drawn.
Assays:
Enterobacter cloacae [1] = test: Antimicrobial activity against aac(6')-Ib-cr-negative Enterobacter cloacae SH39T harboring qnrA gene by agar dilution method in presence of Tazobactam; type: functional
Summary of the method: (§1)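 MICs were determined by the CLSI agar dilution method (M7-A7) and interpreted against CLSI M100-S17 breakpoints.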

Klebsiella pneumoniae [2] = test: Antimicrobial activity against aac(6')-Ib-cr-positive Klebsiella pneumoniae SY26 harboring GyrA S83I, ParC S80I mutant, wild-type GyrB and qnrB genes by agar dilution method in presence of Tazobactam; type: functional
Summary of the method: (§2)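 MICs measured by CLSI agar dilution (M7-A7) and interpreted against CLSI M100-S17 breakpoints. Strains were clinical Enterobacteriaceae isolates or the azide-resistant E. coli J53 recipient.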

Citrobacter freundii [3] = test: Antimicrobial activity against aac(6')-Ib-cr-positive Citrobacter freundii TJ15 harboring GyrA T83I, ParC S80I mutant, wild-type GyrB, qnrB genes by agar dilution method in presence of Tazobactam; type: functional; summary of the method: as §1
Enterobacter cloacae [4] = test: Antimicrobial activity against aac(6')-Ib-cr-negative Enterobacter cloacae WH42 harboring wild-type GyrA, ParC, GyrB and qnrA genes by agar dilution method in presence of Tazobactam; type: functional; summary of the method: as §2
Klebsiella pneumoniae [5] = test: Antimicrobial activity against aac(6')-Ib-cr-positive Klebsiella pneumoniae WH99 harboring wild-type GyrA, ParC, GyrB and qnrB genes by agar dilution method in presence of Tazobactam; type: functional; summary of the method: as §2
Klebsiella pneumoniae [6] = test: Antimicrobial activity against aac(6')-Ib-cr-positive Klebsiella pneumoniae WH99T harboring qnrB gene by agar dilution method in presence of Tazobactam; type: functional
Summary of the method: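 Transconjugants were made by conjugating a qnr/aac(6')-Ib-cr donor with azide-resistant E. coli J53. Selection used Trypticase soy agar with sodium azide 150 µg/ml and sulfamethoxazole 180 µg/ml. […] MICs were read by CLSI agar dilution (M7-A7) and interpreted per M100-S17.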

Escherichia coli [7] = test: Antimicrobial activity against Escherichia coli J53 harboring wild-type GyrA, ParC, GyrB genes by agar dilution method in presence of beta-lactamase inhibitor Tazobactam; type: functional; summary of the method: as §2
Escherichia coli [8] = test: Antimicrobial activity against aac(6')-Ib-cr-positive Escherichia coli FJ3T harboring wild-type GyrA, ParC, GyrB and qnrB genes by agar dilution method in presence of Tazobactam; type: functional
Summary of the method: (§3)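 Transconjugants came from conjugation of qnr and/or aac(6')-Ib-cr donors into azide-resistant E. coli J53. […] MICs were measured by CLSI agar dilution (M7-A7) and interpreted per M100-S17.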

Enterobacter cloacae [9] = test: Antimicrobial activity against aac(6')-Ib-cr-negative Enterobacter cloacae FJ61T harboring qnrS gene by agar dilution method in presence of Tazobactam; type: functional; summary of the method: as §1
Enterobacter cloacae [10] = test: Antimicrobial activity against aac(6')-Ib-cr-positive Enterobacter cloacae FJ63T harboring qnrS gene by agar dilution method in presence of Tazobactam; type: functional; summary of the method: as §1
Enterobacter cloacae [11] = test: Antimicrobial activity against aac(6')-Ib-cr-negative Enterobacter cloacae FJ67T harboring qnrS gene by agar dilution method in presence of Tazobactam; type: functional; summary of the method: as §1
Klebsiella pneumoniae [12] = test: Antimicrobial activity against aac(6')-Ib-cr-positive Klebsiella pneumoniae GZ40 harboring GyrA S83I, ParC S80I mutant, wild-type GyrB and qnrB genes by agar dilution method in presence of Tazobactam; type: functional; summary of the method: as §1
Enterobacter cloacae [13] = test: Antimicrobial activity against aac(6')-Ib-cr-negative Enterobacter cloacae GZ47T harboring qnrB gene by agar dilution method in presence of Tazobactam; type: functional; summary of the method: as §1
Enterobacter cloacae [14] = test: Antimicrobial activity against aac(6')-Ib-cr-negative Enterobacter cloacae GZ51T harboring qnrA gene by agar dilution method in presence of Tazobactam; type: functional; summary of the method: as §1
Klebsiella pneumoniae [15] = test: Antimicrobial activity against aac(6')-Ib-cr-positive Klebsiella pneumoniae JN132 harboring GyrA S83I, ParC S80I mutant, wild-type GyrB and qnrB genes by agar dilution method in presence of Tazobactam; type: functional; summary of the method: as §2
Klebsiella pneumoniae [16] = test: Antimicrobial activity against aac(6')-Ib-cr-positive Klebsiella pneumoniae JN132T harboring qnrB gene by agar dilution method in presence of Tazobactam; type: functional; summary of the method: as §3
Citrobacter freundii [17] = test: Antimicrobial activity against aac(6')-Ib-cr-positive Citrobacter freundii PU55T harboring wild-type GyrA, ParC, GyrB and qnrA genes by agar dilution method in presence of clavulanic acid; type: functional
Summary of the method: (§4)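 Transconjugants came from conjugation of qnr and/or aac(6')-Ib-cr-carrying donors with azide-resistant E. coli J53. […] MICs were determined by CLSI agar dilution (M7-A7) and interpreted by M100-S17.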

Enterobacter cloacae [18] = test: Antimicrobial activity against aac(6')-Ib-cr-negative Enterobacter cloacae WH42 harboring wild-type GyrA, ParC, GyrB and qnrA genes by agar dilution method in presence of clavulanic acid; type: functional; summary of the method: as §1
Klebsiella pneumoniae [19] = test: Antimicrobial activity against aac(6')-Ib-cr-positive Klebsiella pneumoniae WH99T harboring qnrB gene by agar dilution method in presence of clavulanic acid; type: functional; summary of the method: as §4
Escherichia coli [20] = test: Antimicrobial activity against Escherichia coli J53 harboring wild-type GyrA, ParC, GyrB genes by agar dilution method
Escherichia coli [21] = test: Antimicrobial activity against aac(6')-Ib-cr-positive Escherichia coli FJ3 harboring GyrA S83L, ParC S80R mutant, wild-type GyrB and qnrB genes by agar dilution method; type: functional; summary of the method: as §1
Enterobacter cloacae [22] = test: Antimicrobial activity against aac(6')-Ib-cr-negative Enterobacter cloacae FJ61 harboring GyrA S83I, GyrA D87A, ParC S80I mutant, wild-type GyrB and qnrS genes by agar dilution method; type: functional
Enterobacter cloacae [23] = test: Antimicrobial activity against aac(6')-Ib-cr-positive Enterobacter cloacae FJ63 harboring GyrA S83I, GyrA D87A, ParC S80I mutant, wild-type GyrB and qnrS genes by agar dilution method in presence of clavulanic acid; type: functional; summary of the method: as §1
Enterobacter cloacae [24] = test: Antimicrobial activity against aac(6')-Ib-cr-negative Enterobacter cloacae FJ67T harboring qnrS gene by agar dilution method in presence of clavulanic acid; type: functional; summary of the method: as §4
Enterobacter cloacae [25] = test: Antimicrobial activity against aac(6')-Ib-cr-negative Enterobacter cloacae GZ51 harboring qnrA gene by agar dilution method in presence of clavulanic acid; type: functional
Summary of the method: (§5)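 MICs were determined by CLSI agar dilution (M7-A7) and interpreted by CLSI M100-S17 breakpoints. The curator's line names the β-lactamase inhibitor added.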

Klebsiella pneumoniae [26] = test: Antimicrobial activity against aac(6')-Ib-cr-positive Klebsiella pneumoniae JN132 harboring GyrA S83I, ParC S80I mutant, wild-type GyrB and qnrB genes by agar dilution method; type: functional
Summary of the method: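 MICs were determined on clinical isolates by CLSI agar dilution (M7-A7) and interpreted against CLSI M100-S17 breakpoints.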

Klebsiella pneumoniae [27] = test: Antimicrobial activity against aac(6')-Ib-cr-positive Klebsiella pneumoniae JN41 harboring GyrA S83I, ParC S80I mutant, wild-type GyrB and qnrB genes by agar dilution method in presence of clavulanic acid; type: functional; summary of the method: as §5
Citrobacter freundii [28] = test: Antimicrobial activity against aac(6')-Ib-cr-negative Citrobacter freundii JN64 harboring GyrA T83I, wild-type ParC, GyrB and qnrA genes by agar dilution method; type: functional; summary of the method: as §1
Citrobacter freundii [29] = test: Antimicrobial activity against aac(6')-Ib-cr-negative Citrobacter freundii JN64T harboring qnrA gene by agar dilution method; type: functional; summary of the method: as §1
Citrobacter freundii [30] = test: Antimicrobial activity against aac(6')-Ib-cr-positive Citrobacter freundii JS33 harboring GyrA T83I mutant, wild-type ParC, GyrB, qnrA and qnrB genes by agar dilution method; type: functional; summary of the method: as §1

## CCN1CCN(C(=O)N[C@@H](C(=O)N[C@@H]2C(=O)N3[C@@H]2SC(C)(C)[C@@H]3C(=O)O)c2ccccc2)C(=O)C1=O [PIPERACILLIN]
Enterobacter cloacae [1]
  MIC: 1 µg/mL
Klebsiella pneumoniae [2]
  MIC: 16 µg/mL
Citrobacter freundii [3]
  MIC: 4 µg/mL
Enterobacter cloacae [4]
  MIC: 64 µg/mL
Klebsiella pneumoniae [5]
  MIC: 8 µg/mL
Klebsiella pneumoniae [6]
  MIC: 2 µg/mL
Escherichia coli [7]
  MIC: 1 µg/mL
Escherichia coli [8]
  MIC: 1 µg/mL
Enterobacter cloacae [9]
  MIC: 1 µg/mL
Enterobacter cloacae [10]
  MIC: 2 µg/mL
Enterobacter cloacae [11]
  MIC: 1 µg/mL
Klebsiella pneumoniae [12]
  MIC: > 256 µg/mL
Enterobacter cloacae [13]
  MIC: 2 µg/mL
Enterobacter cloacae [14]
  MIC: 2 µg/mL
Klebsiella pneumoniae [15]
  MIC: 4 µg/mL
Klebsiella pneumoniae [16]
  MIC: 4 µg/mL

## CO/N=C(\C(=O)N[C@@H]1C(=O)N2C(C(=O)O)=C(COC(C)=O)CS[C@H]12)c1csc(N)n1 [CEFOTAXIME]
Citrobacter freundii [17]
  MIC: 0.032 µg/mL
Enterobacter cloacae [18]
  MIC: 256 µg/mL
Klebsiella pneumoniae [19]
  MIC: 0.064 µg/mL
Escherichia coli [20]
  MIC: 0.032 µg/mL (≈ 0.0703 µM)
Escherichia coli [21]
  MIC: 128 µg/mL (≈ 281 µM)
Enterobacter cloacae [22]
  MIC: 256 µg/mL (≈ 562 µM)
Enterobacter cloacae [23]
  MIC: 1 µg/mL
Enterobacter cloacae [24]
  MIC: 0.032 µg/mL
Enterobacter cloacae [25]
  MIC: 32 µg/mL
Klebsiella pneumoniae [26]
  MIC: 32 µg/mL (≈ 70.3 µM)
Klebsiella pneumoniae [27]
  MIC: 0.032 µg/mL
Citrobacter freundii [28]
  MIC: 256 µg/mL (≈ 562 µM)
Citrobacter freundii [29]
  MIC: 16 µg/mL (≈ 35.1 µM)
Citrobacter freundii [30]
  MIC: 8 µg/mL (≈ 17.6 µM)
